Where a SMILES comes first, the peptide text is derived from it.
Biological target: Kappa-type opioid receptor (Homo sapiens, UniProt P41145)
Assay: Displacement of [3H]U69593 from human kappa opioid receptor expressed in CHO-K1 cells incubated for 1 hr by 1450 microbeta scintillation counter analysis
Type: cell-based
Summary of the method: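 Membranes from transiently KOR-transfected CHO-K1 cells (~2 µg/well) used in SPA with 3H-U69,593 (1 nM). Competitor ranged 1 pM–10 µM in 50 mM Tris-HCl pH 7.4, 5 mM MgCl2, 0.1% BSA. Incubated 1 h at room temperature with shaking. Nonspecific binding defined with 10 µM dynorphin A. Sigmoidal dose-response fit; at least three independent experiments in triplicate.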

Kappa-type opioid receptor, sequence (P41145 whole entry): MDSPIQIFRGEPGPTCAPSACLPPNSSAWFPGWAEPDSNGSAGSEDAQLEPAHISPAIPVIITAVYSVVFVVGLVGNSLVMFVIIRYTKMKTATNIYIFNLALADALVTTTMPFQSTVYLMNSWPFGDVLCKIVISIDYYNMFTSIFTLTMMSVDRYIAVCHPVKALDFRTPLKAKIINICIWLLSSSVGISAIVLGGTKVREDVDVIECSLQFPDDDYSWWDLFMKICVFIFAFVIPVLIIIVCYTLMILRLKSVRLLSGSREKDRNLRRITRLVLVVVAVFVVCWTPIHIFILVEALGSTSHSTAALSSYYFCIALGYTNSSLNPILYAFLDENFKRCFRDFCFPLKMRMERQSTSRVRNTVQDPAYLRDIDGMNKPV

Structure (SMILES)	Ki
CC(C)C[C@H](NC(=O)[C@@H](CCCNC(=N)N)NC(=O)[C@@H](CCCNC(=N)N)NC(=O)[C@@H]1CCCN1C(=O)c1ccccc1)C(=O)N[C@@H](CC1CCCCC1)C(=O)N[C@H]1CSSC[C@@H](C(N)=O)NC1=O	1.4 nM
C[C@H](NC(=O)[C@H](CCC(N)=O)NC(=O)[C@H](CCCNC(=N)N)NC(=O)[C@H](CCCNC(=N)N)NC(=O)[C@@H]1CSSC[C@H](NC(=O)[C@@H](N)CC(N)=O)C(=O)N1)C(=O)N[C@H]1CSSC[C@@H](C(N)=O)NC1=O (HELM PEPTIDE1{N.C.C.R.R.Q.A.C.C.[am]}$PEPTIDE1,PEPTIDE1,2:R3-3:R3|PEPTIDE1,PEPTIDE1,8:R3-9:R3$$$V2.0)	2450 nM
N=C(N)NCCC[C@@H](NC(=O)[C@@H](CCCNC(=N)N)NC(=O)[C@@H]1CCCN1C(=O)c1ccccc1)C(=O)N[C@@H](CCC(N)=O)C(=O)N[C@@H](CC1CCCCC1)C(=O)N[C@H]1CC(=O)NC[C@@H](C(N)=O)NC1=O	233 nM
N=C(N)NCCC[C@@H](NC(=O)[C@@H](CCCNC(=N)N)NC(=O)[C@@H]1CCCN1C(=O)c1ccc(Cl)cc1)C(=O)N[C@@H](CCC(N)=O)C(=O)N[C@@H](CC1CCCCC1)C(=O)N[C@H]1CSSC[C@@H](C(=O)O)NC1=O	795 nM
N=C(N)NCCC[C@@H](NC(=O)c1ccc(F)cc1)C(=O)N[C@H](CCCNC(=N)N)C(=O)N[C@@H](CCC(N)=O)C(=O)N[C@@H](CC1CCCCC1)C(=O)N[C@H]1CSSC[C@@H](C(N)=O)NC1=O	5.4 nM
N=C(N)NCCC[C@@H](NC(=O)[C@@H]1CCC(=O)N1)C(=O)N[C@H](CCCNC(=N)N)C(=O)N[C@@H](CCC(N)=O)C(=O)N[C@@H](CC1CCCCC1)C(=O)N[C@H]1CCSSC[C@@H](C(N)=O)NC1=O	783 nM
CC[C@H](C)[C@H](NC(=O)[C@H](CCC(N)=O)NC(=O)[C@H](Cc1c[nH]cn1)NC(=O)[C@H](CCCNC(=N)N)NC(=O)[C@@H]1CSSC[C@H](NC(=O)[C@@H](N)CC(N)=O)C(=O)N1)C(=O)N[C@H]1CSSC[C@@H](C(N)=O)NC1=O (HELM PEPTIDE1{N.C.C.R.H.Q.I.C.C.[am]}$PEPTIDE1,PEPTIDE1,2:R3-3:R3|PEPTIDE1,PEPTIDE1,8:R3-9:R3$$$V2.0)	85 nM
N=C(N)NCCC[C@@H](NC(=O)[C@@H](CCCNC(=N)N)NC(=O)[C@@H]1CCCN1C(=O)c1ccccc1)C(=O)N[C@@H](CC(N)=O)C(=O)N[C@@H](CC1CCCCC1)C(=O)N[C@H]1CSSC[C@@H](C(N)=O)NC1=O	0.61 nM
N=C(N)NCCC[C@@H](NC(=O)[C@@H](CCCNC(=N)N)NC(=O)[C@@H]1CCCN1C(=O)c1ccccc1)C(=O)N[C@@H](Cc1ccccc1)C(=O)N[C@@H](CC1CCCCC1)C(=O)N[C@H]1CSSC[C@@H](C(N)=O)NC1=O	0.59 nM
CC[C@H](C)[C@@H]1NC(=O)[C@H](CCC(N)=O)NC(=O)[C@H](CCCNC(=N)N)NC(=O)[C@H](CCCNC(=N)N)NC(=O)[C@@H]2CSSC[C@@H](C(N)=O)NC(=O)[C@H](CSSC[C@H](NC(=O)[C@@H](N)CC(N)=O)C(=O)N2)NC1=O (HELM PEPTIDE1{N.C.C.R.R.Q.I.C.C.[am]}$PEPTIDE1,PEPTIDE1,2:R3-8:R3|PEPTIDE1,PEPTIDE1,3:R3-9:R3$$$V2.0)	1470 nM
CC(C)C[C@H](NC(=O)[C@H](CCC(N)=O)NC(=O)[C@H](CCCNC(=N)N)NC(=O)[C@H](CCCNC(=N)N)NC(=O)[C@@H]1CSSC[C@H](NC(=O)[C@@H](N)CC(N)=O)C(=O)N1)C(=O)N[C@H]1CSSC[C@@H](C(N)=O)NC1=O (HELM PEPTIDE1{N.C.C.R.R.Q.L.C.C.[am]}$PEPTIDE1,PEPTIDE1,2:R3-3:R3|PEPTIDE1,PEPTIDE1,8:R3-9:R3$$$V2.0)	24 nM
CC[C@H](C)[C@H](NC(=O)[C@H](CCC(N)=O)NC(=O)[C@H](CCCNC(=N)N)NC(=O)[C@H](CCCNC(=N)N)NC(=O)[C@@H]1CSSC[C@H](NC(=O)[C@@H](N)Cc2ccc(O)cc2)C(=O)N1)C(=O)N[C@H]1CSSC[C@@H](C(N)=O)NC1=O (HELM PEPTIDE1{Y.C.C.R.R.Q.I.C.C.[am]}$PEPTIDE1,PEPTIDE1,2:R3-3:R3|PEPTIDE1,PEPTIDE1,8:R3-9:R3$$$V2.0)	40.3 nM
N=C(N)NCCC[C@@H](NC(=O)[C@@H](CCCNC(=N)N)NC(=O)[C@@H]1CCCN1C(=O)c1ccccc1)C(=O)N[C@@H](CCC(N)=O)C(=O)N[C@@H](CC1CCCCC1)C(=O)N1CCSSC[C@@H](C(N)=O)NC(=O)C1	199 nM
CC[C@H](C)[C@@H]1NC(=O)[C@H](CCC(N)=O)NC(=O)[C@H](CCCNC(=N)N)NC(=O)[C@H](CCCNC(=N)N)NC(=O)[C@@H]2CSSC[C@H](NC1=O)C(=O)N[C@H](C(N)=O)CSSC[C@H](NC(=O)[C@@H](N)CC(N)=O)C(=O)N2 (HELM PEPTIDE1{N.C.C.R.R.Q.I.C.C.[am]}$PEPTIDE1,PEPTIDE1,2:R3-9:R3|PEPTIDE1,PEPTIDE1,3:R3-8:R3$$$V2.0)	580 nM
CC[C@H](C)[C@H](NC(=O)[C@H](CCC(N)=O)NC(=O)[C@H](CCCNC(=N)N)NC(=O)[C@H](C)NC(=O)[C@@H]1CSSC[C@H](NC(=O)[C@@H](N)CC(N)=O)C(=O)N1)C(=O)N[C@H]1CSSC[C@@H](C(N)=O)NC1=O (HELM PEPTIDE1{N.C.C.A.R.Q.I.C.C.[am]}$PEPTIDE1,PEPTIDE1,2:R3-3:R3|PEPTIDE1,PEPTIDE1,8:R3-9:R3$$$V2.0)	170 nM
N=C(N)NCCC[C@H](NC(=O)[C@@H]1CCC(=O)N1)C(=O)N[C@@H](CCCNC(=N)N)C(=O)N[C@@H](CCC(N)=O)C(=O)N[C@@H](CC1CCCCC1)C(=O)N[C@H]1CCCCN(CC(N)=O)C1=O (HELM PEPTIDE1{[Glp].R.R.Q.[Cha].[NC(=O)CN1CCCC[C@H](N[*:1])C1=O]}$$$$V2.0)	12900 nM
CC[C@H](C)[C@H](NC(=O)[C@H](C)NC(=O)[C@H](CCCNC(=N)N)NC(=O)[C@H](CCCNC(=N)N)NC(=O)[C@@H]1CSSC[C@H](NC(=O)[C@@H](N)CC(N)=O)C(=O)N1)C(=O)N[C@H]1CSSC[C@@H](C(N)=O)NC1=O (HELM PEPTIDE1{N.C.C.R.R.A.I.C.C.[am]}$PEPTIDE1,PEPTIDE1,2:R3-3:R3|PEPTIDE1,PEPTIDE1,8:R3-9:R3$$$V2.0)	133 nM
CC[C@H](C)[C@H](NC(=O)[C@H](CCC(N)=O)NC(=O)[C@H](CCCNC(=N)N)NC(=O)[C@H](Cc1c[nH]cn1)NC(=O)[C@@H]1CSSC[C@H](NC(=O)[C@@H](N)CC(N)=O)C(=O)N1)C(=O)N[C@H]1CSSC[C@@H](C(N)=O)NC1=O (HELM PEPTIDE1{N.C.C.H.R.Q.I.C.C.[am]}$PEPTIDE1,PEPTIDE1,2:R3-3:R3|PEPTIDE1,PEPTIDE1,8:R3-9:R3$$$V2.0)	137 nM
CC[C@H](C)[C@H](NC(=O)[C@H](CCC(N)=O)NC(=O)[C@H](C)NC(=O)[C@H](CCCNC(=N)N)NC(=O)[C@@H]1CSSC[C@H](NC(=O)[C@@H](N)CC(N)=O)C(=O)N1)C(=O)N[C@H]1CSSC[C@@H](C(N)=O)NC1=O (HELM PEPTIDE1{N.C.C.R.A.Q.I.C.C.[am]}$PEPTIDE1,PEPTIDE1,2:R3-3:R3|PEPTIDE1,PEPTIDE1,8:R3-9:R3$$$V2.0)	406 nM
N=C(N)NCCC[C@@H](NC(=O)[C@@H](CCCNC(=N)N)NC(=O)[C@@H]1CCCN1C(=O)c1ccccc1)C(=O)N[C@@H](CCC(N)=O)C(=O)N[C@@H](CC1CCCCC1)C(=O)N[C@H]1CSSCCN(CC(N)=O)C1=O	465 nM
N=C(N)NCCC[C@H](NC(=O)[C@H](CCCNC(=N)N)NC(=O)[C@@H]1CSSC[C@H](NC(=O)[C@@H](N)CC(N)=O)C(=O)N1)C(=O)N[C@@H](CCC(N)=O)C(=O)N[C@@H](Cc1ccccc1)C(=O)N[C@H]1CSSC[C@@H](C(N)=O)NC1=O (HELM PEPTIDE1{N.C.C.R.R.Q.F.C.C.[am]}$PEPTIDE1,PEPTIDE1,2:R3-3:R3|PEPTIDE1,PEPTIDE1,8:R3-9:R3$$$V2.0)	28 nM

Source: ChEMBL document CHEMBL5252514, “Conopeptide-Derived κ-Opioid Agonists (Conorphins): Potent, Selective, and Metabolic Stable Dynorphin A Mimetics with Antinociceptive Properties” (J Med Chem, 2016)
